Data set [1] concerns Artemia. Kind of data set: Toxicity against brine shrimp assessed as immobilization at 17 ug/ml. The note with it: in vivo. Type of data set: organism-based. The essentials:
(§1)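 Brine shrimp immobilization was scored in a 96-well plate format and reported as percent immobilization with 90% confidence intervals. Where both monovalent and divalent cation salts of a sulfate were isolated, the divalent cation salt was the one tested.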

Data set [2] relates to A549. Kind of data set: Cytotoxicity against human A549 cells. Type of data set: functional, cell-based.
In data set [3] the test system is HT-29. The experiment in a line: Cytotoxicity against human HT29 cells. The data set is classed as functional, cell-based.
Data set [4] is described as follows: Cytotoxicity against human MEL28 cells. The data set is classed as functional, cell-based. As to conditions: SK-MEL-28.
Data set [5] has as its system P388. The experiment in a line: Cytotoxicity against mouse P388 cells. The data set is classed as functional, cell-based.
Data set [6] concerns Artemia. Kind of data set: Toxicity against brine shrimp assessed as immobilization at 50 ug/ml. The data set is classed as organism-based. The note with it: in vivo. The essentials: as §1

The term IC50 denotes the concentration needed to halve the response being measured. A low value points to greater potency.

Structures are written as SMILES. Some results are limits rather than exact numbers.

Take `COC(=O)[C@]1(C)[C@@H](OS(=O)(=O)O)CC[C@]23C[C@]24CC[C@]2(C)[C@@H]([C@H](C)C[C@@H](O)C=C(C)C)CC[C@@]2(C)[C@@H]4CC[C@@H]13`: the Activity in data set [1] was 55.7%. The IC50 in data set [2], in data set [3], in data set [4] and in data set [5] was above 10 µg/mL in each case.
As to `COC(=O)[C@]1(C)[C@@H](OS(=O)(=O)O)CC[C@]23C[C@]24CC[C@]2(C)[C@@H]([C@H](C)CC(=O)C=C(C)C)CC[C@@]2(C)[C@@H]4CC[C@@H]13`, the IC50 in data set [2], in data set [3], in data set [4] and in data set [5] was above 10 µg/mL in each case.
For the compound `CC(C)=C[C@H](O)C[C@@H](C)[C@H]1CC[C@@]2(C)[C@@H]3CC[C@H]4[C@](C)(CO)[C@@H](OS(=O)(=O)O)CC[C@@]45C[C@@]35CC[C@]12C`, in data set [1], the Activity is recorded as 47.1%. Also, the half-inhibitory concentration (IC50) in data set [2], in data set [3], in data set [4] and in data set [5] was above 10 µg/mL each time.
On to `CC(C)=CC(=O)C[C@@H](C)[C@H]1CC[C@@]2(C)[C@@H]3CC[C@H]4[C@](C)(CO)[C@@H](OS(=O)(=O)O)CC[C@@]45C[C@@]35CC[C@]12C`, for which the IC50 in data set [2], in data set [3], in data set [4] and in data set [5] was above 2 µg/mL each time.
As to `CC(C)=C[C@H](O)C[C@@H](C)[C@H]1CC[C@@]2(C)[C@@H]3CC[C@H]4C(C)(C)[C@@H](OS(=O)(=O)O)CC[C@@]45C[C@@]35CC[C@]12C`, the IC50 in data set [2], in data set [3], in data set [4] and in data set [5] was above 2 µg/mL each time.
As to `CC(C)=CC(=O)C[C@@H](C)[C@H]1CC[C@@]2(C)[C@@H]3CC[C@H]4C(C)(C)[C@@H](OS(=O)(=O)O)CC[C@@]45C[C@@]35CC[C@]12C`, the IC50 in data set [2], in data set [3], in data set [4] and in data set [5] was above 10 µg/mL in each case.
Turning to `COC(=O)[C@@H]1[C@@H](OS(=O)(=O)O)CC[C@]23C[C@]24CC[C@]2(C)[C@@H]([C@H](C)C[C@@H](O)C=C(C)C)CC[C@@]2(C)[C@@H]4CC[C@@H]13`, the IC50 in data set [2], in data set [3], in data set [4] and in data set [5] was above 1 µg/mL in each case. Besides, in data set [6], the Activity was 39.1%.
Take `COC(=O)[C@@H]1[C@@H](OS(=O)(=O)O)CC[C@]23C[C@]24CC[C@]2(C)[C@@H]([C@H](C)CC(=O)C=C(C)C)CC[C@@]2(C)[C@@H]4CC[C@@H]13`: the IC50 in data set [2], in data set [3], in data set [4] and in data set [5] was above 1 µg/mL each time.
Consider `COC(=O)[C@@H]1[C@@H](OS(=O)(=O)O)CC[C@]2(C)C3=C(CC[C@@H]12)[C@]1(C)CC[C@H]([C@H](C)C[C@@H](O)C=C(C)C)[C@@]1(C)CC3`, for which the IC50 in data set [2], in data set [3], in data set [4] and in data set [5] was above 2 µg/mL in each case.
For the compound `COC(=O)[C@@H]1[C@@H](OS(=O)(=O)O)CC[C@]2(C)C3=C(CC[C@@H]12)[C@]1(C)CC[C@H]([C@H](C)CC(=O)C=C(C)C)[C@@]1(C)CC3`, the IC50 in data set [2], in data set [3], in data set [4] and in data set [5] was above 1 µg/mL in each case. Further, the Activity in data set [6] is given as 35.5%.
Take `COC(=O)[C@]1(C)[C@@H](OS(=O)(=O)[O-])CC[C@]23C[C@]24CC[C@]2(C)[C@@H]([C@H](C)CC(=O)C=C(C)C)CC[C@@]2(C)[C@@H]4CC[C@@H]13.COC(=O)[C@]1(C)[C@@H](OS(=O)(=O)[O-])CC[C@]23C[C@]24CC[C@]2(C)[C@@H]([C@H](C)CC(=O)C=C(C)C)CC[C@@]2(C)[C@@H]4CC[C@@H]13.[Ca+2]`: the IC50 in data set [2], in data set [3], in data set [4] and in data set [5] was above 10 µg/mL throughout.
As for `COC(=O)[C@]1(C)[C@@H](OS(=O)(=O)[O-])CC[C@]23C[C@]24CC[C@]2(C)[C@@H]([C@H](C)CC(=O)C=C(C)C)CC[C@@]2(C)[C@@H]4CC[C@@H]13.COC(=O)[C@]1(C)[C@@H](OS(=O)(=O)[O-])CC[C@]23C[C@]24CC[C@]2(C)[C@@H]([C@H](C)CC(=O)C=C(C)C)CC[C@@]2(C)[C@@H]4CC[C@@H]13.[Mg+2]`, the IC50 in data set [2], in data set [3], in data set [4] and in data set [5] was above 10 µg/mL throughout.
For `COC(=O)[C@]1(C)[C@@H](OS(=O)(=O)[O-])CC[C@]23C[C@]24CC[C@]2(C)[C@@H]([C@H](C)CC(=O)C=C(C)C)CC[C@@]2(C)[C@@H]4CC[C@@H]13.[Na+]`, the IC50 in data set [2], in data set [3], in data set [4] and in data set [5] was above 10 µg/mL each time.
